The record followed here is ChEMBL document CHEMBL4261490, “Exploring the links between peptoid antibacterial activity and toxicity” (Medchemcomm, 2017).

Data set [1] is described as follows: Selectivity index, ratio of ED50 for human HaCaT cells to MIC for Staphylococcus aureus 3R7089 strain Oxford/ATCC 9144. In kind it is toxicity. The conditions noted are these: read-out: Selectivity Index.
The nature of data set [2]: Selectivity index, ratio of ED50 for human HaCaT cells to MIC for Staphylococcus epidermidis clinical isolate. As to conditions: read-out: Selectivity Index. In kind it is toxicity.
Data set [3] can be described thus: Selectivity index, ratio of ED50 for human HepG2 cells to MIC for Staphylococcus aureus 3R7089 strain Oxford/ATCC 9144. Type of data set: toxicity. The conditions noted are these: read-out: Selectivity Index.
Data set [4] is described as follows: Selectivity index, ratio of ED50 for human HepG2 cells to MIC for Staphylococcus epidermidis clinical isolate. As to conditions: read-out: Selectivity Index. In kind it is toxicity.
A short description of data set [5]: Cytotoxicity against human HaCaT cells assessed as reduction in cell viability pretreated for 1 hr followed by DMEM addition measured after 24 hrs by alamar blue assay. Type of data set: cell-based. As to conditions: read-out: ED50. The method in brief:
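HaCaT keratinocytes are grown in DMEM high glucose with 10% FBS and 1% P/S and seeded at 2x10^4 cells/well 24 h before treatment. Compound dilution series run 2–100 µM (5 mM DMSO stocks) in 50 µL for 1 h, then medium is added for 24 h at 37 °C, 5% CO2. alamarBlue is read after 1 h (Ex 540/Em 620). Triplicate, ≥2 occasions; ED50 from dose-response; amphotericin B positive control.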

Data set [6] is described as follows: Cytotoxicity against human HepG2 cells assessed as reduction in cell viability pretreated for 1 hr followed by DMEM addition measured after 24 hrs by alamar blue assay. Type of data set: cell-based. As to conditions: read-out: ED50. An outline of the steps:
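HepG2 cells are kept in DMEM high glucose with 10% heat-inactivated FBS and 1% P/S at 37 °C, 5% CO2, and seeded at 2x10^4 cells/well one day ahead. They are exposed to compounds (100 to 3 µM, from 5 mM DMSO stocks) in 50 µL for 1 h. Medium is then added and cells incubated 24 h. alamarBlue is read after 2 h (Ex 560/Em 600). Triplicate on ≥2 occasions; ED50 from dose-response; DMSO negative control.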

A short description of data set [7]: Selectivity index, ratio of ED50 for human HaCaT cells to MIC for Escherichia coli K-12 W3110 ATCC 27325. In kind it is toxicity. The conditions noted are these: read-out: Selectivity Index.
A short description of data set [8]: Selectivity index, ratio of ED50 for human HepG2 cells to MIC for Escherichia coli K-12 W3110 ATCC 27325. Type of data set: toxicity. As to conditions: read-out: Selectivity Index.
The nature of data set [9]: Selectivity index, ratio of ED50 for human HaCaT cells to MIC for Pseudomonas aeruginosa PAO1 ATCC 15692. The conditions noted are these: read-out: Selectivity Index. In kind it is toxicity.
Data set [10] can be described thus: Selectivity index, ratio of ED50 for human HepG2 cells to MIC for Pseudomonas aeruginosa PAO1 ATCC 15692. Type of data set: toxicity. The conditions noted are these: read-out: Selectivity Index.
The test system of a further data set is Pseudomonas aeruginosa. Briefly: Antibacterial activity against Pseudomonas aeruginosa PAO1 ATCC 15692 incubated for 16 hrs under shaking condition. In kind it is functional. As to conditions: PAO1 ATCC 15692, 16 h. An outline of the steps: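 Broth microdilution (Andrews method) in Iso-sensitest broth. Overnight cultures are adjusted to A650 0.07 (0.5 McFarland) and diluted ten-fold. Compounds come from 5 mM DMSO stocks, 2-fold serially diluted, final 2–100 μM in a 1:1 inoculum:compound mix. Incubation is 37 °C for 16 h with shaking. MIC is the lowest concentration giving complete growth inhibition, read by absorbance; triplicate.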

Square brackets hold non-standard residues; d marks the D form. Peptide text beside a SMILES is read from it. N(4-F-Bzl)Gly = O=C(O)CNCc1ccc(F)cc1; Gly(N-(CH2)6NH2) = NCCCCCCNCC(=O)O; Gly(N-2-aminoethyl) = NCCNCC(=O)O; N(isopentyl)Gly = CC(C)CCNCC(=O)O; Nspe = C[C@H](NCC(=O)O)c1ccccc1; NhArg = N=C(N)NCCCCNCC(=O)O; Nphe = O=C(O)CNCc1ccccc1; Nlys = NCCCCNCC(=O)O

Regarding `C[C@@H](c1ccccc1)N(CC(N)=O)C(=O)CN(Cc1ccc(F)cc1)C(=O)CN(CCCCN)C(=O)CN(C(=O)CN(Cc1ccc(F)cc1)C(=O)CN(CCCCN)C(=O)CN(C(=O)CN(Cc1ccc(F)cc1)C(=O)CN(CCCCN)C(=O)CN(C(=O)CN(Cc1ccc(F)cc1)C(=O)CNCCCCN)[C@@H](C)c1ccccc1)[C@@H](C)c1ccccc1)[C@@H](C)c1ccccc1`, the selectivity ratio in data set [1] is 10; in data set [2] it was 10; in data set [3] it was 13; in data set [4], 13.

Turning to `NCCNCC(=O)N(CC(=O)N(CC(=O)N(CCN)CC(=O)N(CC(=O)N(CC(=O)N(CCN)CC(=O)N(CC(=O)N(CC(=O)N(CCN)CC(=O)N(CC(=O)N(CC(N)=O)Cc1ccccc1)Cc1ccccc1)Cc1ccccc1)Cc1ccccc1)Cc1ccccc1)Cc1ccccc1)Cc1ccccc1)Cc1ccccc1` (H-[Gly(N-2-aminoethyl)][Nphe][Nphe][Gly(N-2-aminoethyl)][Nphe][Nphe][Gly(N-2-aminoethyl)][Nphe][Nphe][Gly(N-2-aminoethyl)][Nphe][Nphe]-NH2), the CC50 at 24 h in data set [5] and in [6] was more than 100 µM in each case. In addition, the selectivity ratio in [7] came to 8; in [2], 17; in data set [8], 8; in data set [4], 17.

With `C[C@@H](c1ccccc1)N(CC(N)=O)C(=O)CN(C(=O)CN(CCCCCCN)C(=O)CN(C(=O)CN(C(=O)CN(CCCCCCN)C(=O)CN(C(=O)CN(C(=O)CN(CCCCCCN)C(=O)CN(C(=O)CN(C(=O)CNCCCCCCN)[C@@H](C)c1ccccc1)[C@@H](C)c1ccccc1)[C@@H](C)c1ccccc1)[C@@H](C)c1ccccc1)[C@@H](C)c1ccccc1)[C@@H](C)c1ccccc1)[C@@H](C)c1ccccc1` (H-[Gly(N-(CH2)6NH2)][Nspe][Nspe][Gly(N-(CH2)6NH2)][Nspe][Nspe][Gly(N-(CH2)6NH2)][Nspe][Nspe][Gly(N-(CH2)6NH2)][Nspe][Nspe]-NH2), the selectivity ratio in [9] was 0; in data set [1], 12; in data set [2], 12; in data set [10] it was 1; in data set [3] it was 21; in [4] it was 21.

With `CC(C)CCN(CC(=O)N(CC(N)=O)[C@@H](C)c1ccccc1)C(=O)CN(CCCCNC(=N)N)C(=O)CN(C(=O)CN(CCC(C)C)C(=O)CN(CCCCNC(=N)N)C(=O)CN(C(=O)CN(CCC(C)C)C(=O)CNCCCCNC(=N)N)[C@@H](C)c1ccccc1)[C@@H](C)c1ccccc1` (H-[NhArg][N(isopentyl)Gly][Nspe][NhArg][N(isopentyl)Gly][Nspe][NhArg][N(isopentyl)Gly][Nspe]-NH2), in the data set with Pseudomonas aeruginosa, the minimum inhibitory concentration (MIC) was more than 100 µM.

`N=C(N)NCCCCNCC(=O)N(CC(=O)N(CC(=O)N(CCCCNC(=N)N)CC(=O)N(CC(=O)N(CC(=O)N(CCCCNC(=N)N)CC(=O)N(CC(=O)N(CC(=O)N(CCCCNC(=N)N)CC(=O)N(CC(=O)N(CC(N)=O)Cc1ccccc1)Cc1ccccc1)Cc1ccccc1)Cc1ccccc1)Cc1ccccc1)Cc1ccccc1)Cc1ccccc1)Cc1ccccc1` (H-[NhArg][Nphe][Nphe][NhArg][Nphe][Nphe][NhArg][Nphe][Nphe][NhArg][Nphe][Nphe]-NH2): the CC50 at 24 h in data set [5] was more than 100 µM. Further, the selectivity ratio in data set [7] came out at 17; in data set [9] it was 4; in data set [2] it was 50.

For the compound `C[C@@H](c1ccccc1)N(CC(N)=O)C(=O)CN(C(=O)CN(CCCCN)C(=O)CN(C(=O)CN(C(=O)CN(CCCCN)C(=O)CN(C(=O)CN(C(=O)CN(CCCCNC(=N)N)C(=O)CN(C(=O)CN(C(=O)CNCCCCNC(=N)N)[C@@H](C)c1ccccc1)[C@@H](C)c1ccccc1)[C@@H](C)c1ccccc1)[C@@H](C)c1ccccc1)[C@@H](C)c1ccccc1)[C@@H](C)c1ccccc1)[C@@H](C)c1ccccc1` (H-[NhArg][Nspe][Nspe][NhArg][Nspe][Nspe][Nlys][Nspe][Nspe][Nlys][Nspe][Nspe]-NH2), the selectivity ratio in data set [7], in data set [9] and in data set [1] was 1 throughout.

With `C[C@@H](c1ccccc1)N(CC(N)=O)C(=O)CN(C(=O)CN(CCCCN)C(=O)CN(C(=O)CN(C(=O)CN(CCCCNC(=N)N)C(=O)CN(C(=O)CN(C(=O)CN(CCCCN)C(=O)CN(C(=O)CN(C(=O)CNCCCCNC(=N)N)[C@@H](C)c1ccccc1)[C@@H](C)c1ccccc1)[C@@H](C)c1ccccc1)[C@@H](C)c1ccccc1)[C@@H](C)c1ccccc1)[C@@H](C)c1ccccc1)[C@@H](C)c1ccccc1` (H-[NhArg][Nspe][Nspe][Nlys][Nspe][Nspe][NhArg][Nspe][Nspe][Nlys][Nspe][Nspe]-NH2), the selectivity ratio in data set [7], in data set [1] and in [8] was 2 throughout.

With `NCCCCNCC(=O)N(CC(=O)N(CC(=O)N(CCCCN)CC(=O)N(CC(=O)N(CC(=O)N(CCCCN)CC(=O)N(CC(=O)N(CC(N)=O)Cc1ccc(F)cc1)Cc1ccc(F)cc1)Cc1ccc(F)cc1)Cc1ccc(F)cc1)Cc1ccc(F)cc1)Cc1ccc(F)cc1` (H-[Nlys][N(4-F-Bzl)Gly][N(4-F-Bzl)Gly][Nlys][N(4-F-Bzl)Gly][N(4-F-Bzl)Gly][Nlys][N(4-F-Bzl)Gly][N(4-F-Bzl)Gly]-NH2), the CC50 at 24 h in data set [5] was more than 100 µM. The selectivity ratio in data set [7] was determined as 6; in data set [1], 33; in [2], 33; in data set [8], 3; in [3], 15; in data set [4], 15.

As to `NCCCCNCC(=O)N(CC(=O)N(CC(=O)N(CCCCN)CC(=O)N(CC(=O)N(CC(=O)N(CCCCN)CC(=O)N(CC(=O)N(CC(=O)N(CCCCN)CC(=O)N(CC(=O)N(CC(N)=O)Cc1ccc(F)cc1)Cc1ccc(F)cc1)Cc1ccc(F)cc1)Cc1ccc(F)cc1)Cc1ccc(F)cc1)Cc1ccc(F)cc1)Cc1ccc(F)cc1)Cc1ccc(F)cc1` (H-[Nlys][N(4-F-Bzl)Gly][N(4-F-Bzl)Gly][Nlys][N(4-F-Bzl)Gly][N(4-F-Bzl)Gly][Nlys][N(4-F-Bzl)Gly][N(4-F-Bzl)Gly][Nlys][N(4-F-Bzl)Gly][N(4-F-Bzl)Gly]-NH2), the selectivity ratio was 4 in data set [7]; 23 in data set [1]; 46 in [2]; 2 in [8]; 15 in [3]; 30 in [4].

Turning to `NCCCCNCC(=O)N(CC(=O)N(CC(=O)N(CCCCN)CC(=O)N(CC(=O)N(CC(=O)N(CCCCN)CC(=O)N(CC(=O)N(CC(=O)N(CCCCN)CC(=O)N(CC(=O)N(CC(N)=O)Cc1ccccc1)Cc1ccccc1)Cc1ccccc1)Cc1ccccc1)Cc1ccccc1)Cc1ccccc1)Cc1ccccc1)Cc1ccccc1` (H-[Nlys][Nphe][Nphe][Nlys][Nphe][Nphe][Nlys][Nphe][Nphe][Nlys][Nphe][Nphe]-NH2), the CC50 at 24 h in data set [6] is more than 100 µM. Further, the selectivity ratio in data set [7] was found to be 3; in data set [1], 12; in data set [2] it was 18; in [8], 8; in [3], 33; in [4], 50.

On to `C[C@@H](c1ccccc1)N(CC(N)=O)C(=O)CN(C(=O)CN(CCCCN)C(=O)CN(C(=O)CN(C(=O)CN(CCCCN)C(=O)CN(C(=O)CN(C(=O)CN(CCCCNC(=N)N)C(=O)CN(C(=O)CN(C(=O)CNCCCCN)[C@@H](C)c1ccccc1)[C@@H](C)c1ccccc1)[C@@H](C)c1ccccc1)[C@@H](C)c1ccccc1)[C@@H](C)c1ccccc1)[C@@H](C)c1ccccc1)[C@@H](C)c1ccccc1` (H-[Nlys][Nspe][Nspe][NhArg][Nspe][Nspe][Nlys][Nspe][Nspe][Nlys][Nspe][Nspe]-NH2), for which the selectivity ratio in data set [7], in data set [9], in data set [1] and in data set [8] was 2 each time.

As for `C[C@@H](c1ccccc1)N(CC(N)=O)C(=O)CN(C(=O)CN(CCCCNC(=N)N)C(=O)CN(C(=O)CN(C(=O)CN(CCCCNC(=N)N)C(=O)CN(C(=O)CN(C(=O)CN(CCCCN)C(=O)CN(C(=O)CN(C(=O)CNCCCCN)[C@@H](C)c1ccccc1)[C@@H](C)c1ccccc1)[C@@H](C)c1ccccc1)[C@@H](C)c1ccccc1)[C@@H](C)c1ccccc1)[C@@H](C)c1ccccc1)[C@@H](C)c1ccccc1` (H-[Nlys][Nspe][Nspe][Nlys][Nspe][Nspe][NhArg][Nspe][Nspe][NhArg][Nspe][Nspe]-NH2), the CC50 at 24 h in [5] is more than 100 µM. For the same compound, the selectivity ratio in data set [7] is 6; in [9] it was 3; in data set [1], 6.
